Test results: ChEMBL document CHEMBL3997769, “Discovery and preclinical evaluation of 7-benzyl-N-(substituted)-pyrrolo[3,2-d]pyrimidin-4-amines as single agents with microtubule targeting effects along with triple-acting angiokinase inhibition as antitumor agents” (Bioorg Med Chem, 2017)
Activity calls are given as the source filed them. The rule behind the calls is not given here.

Experiments:
CCRF-CEM = test: Growth inhibition of human CCRF-CEM cells incubated for 48 hrs by sulforhodamine B assay; assay type: functional
Bos taurus [1] = species: Bos taurus; test: Displacement of [3H]colchicine from bovine brain tubulin at 5 uM measured after 10 mins by liquid scintillation counting method relative to control
Bos taurus [2] = species: Bos taurus; test: Displacement of [3H]colchicine from bovine brain tubulin at 1 uM measured after 10 mins by liquid scintillation counting method relative to control
K562 = test: Growth inhibition of human K562 cells incubated for 48 hrs by sulforhodamine B assay; assay type: functional; conditions: K562, 48 h
RPMI-8226 = test: Growth inhibition of human RPMI8226 cells incubated for 48 hrs by sulforhodamine B assay; assay type: functional; conditions: RPMI-8226, 48 h
SR = test: Growth inhibition of human SR cells incubated for 48 hrs by sulforhodamine B assay; assay type: functional
NCI-H226 = test: Growth inhibition of human NCI-H226 cells incubated for 48 hrs by sulforhodamine B assay; assay type: functional; conditions: NCI-H226, 48 h
NCI-H23 = test: Growth inhibition of human NCI-H23 cells incubated for 48 hrs by sulforhodamine B assay; assay type: functional; conditions: NCI-H23, 48 h
NCI-H322M = test: Growth inhibition of human NCI-H322M cells incubated for 48 hrs by sulforhodamine B assay; assay type: functional
NCI-H460 = test: Growth inhibition of human NCI-H460 cells incubated for 48 hrs by sulforhodamine B assay; assay type: functional; conditions: NCI-H460, 48 h
NCI-H522 = test: Growth inhibition of human NCI-H522 cells incubated for 48 hrs by sulforhodamine B assay; assay type: functional; conditions: NCI-H522, 48 h
COLO 205 = test: Growth inhibition of human COLO205 cells incubated for 48 hrs by sulforhodamine B assay; assay type: functional; conditions: COLO 205, 48 h
HCT-15 = test: Growth inhibition of human HCT15 cells incubated for 48 hrs by sulforhodamine B assay; assay type: functional; conditions: HCT-15, 48 h
SW-620 = test: Growth inhibition of human SW620 cells incubated for 48 hrs by sulforhodamine B assay; assay type: functional; conditions: SW-620, 48 h
SF-295 = test: Growth inhibition of human SF295 cells incubated for 48 hrs by sulforhodamine B assay; assay type: functional; conditions: SF-295, 48 h
SF-539 = test: Growth inhibition of human SF539 cells incubated for 48 hrs by sulforhodamine B assay; assay type: functional; conditions: SF-539, 48 h
SNB-75 = test: Growth inhibition of human SNB75 cells incubated for 48 hrs by sulforhodamine B assay; assay type: functional; conditions: SNB-75, 48 h
U-251 = test: Growth inhibition of human U251 cells incubated for 48 hrs by sulforhodamine B assay; assay type: functional; conditions: U-251, 48 h
LOX IMVI = test: Growth inhibition of human LOXIMVI cells incubated for 48 hrs by sulforhodamine B assay; assay type: functional
MDA-MB-435 = test: Growth inhibition of human MDA-MB-435 cells incubated for 48 hrs by sulforhodamine B assay; assay type: functional; conditions: MDA-MB-435, 48 h
SK-MEL-2 = test: Growth inhibition of human SK-MEL-2 cells incubated for 48 hrs by sulforhodamine B assay; assay type: functional; conditions: SK-MEL-2, 48 h
SK-MEL-28 = test: Growth inhibition of human SK-MEL-28 cells incubated for 48 hrs by sulforhodamine B assay; assay type: functional; conditions: SK-MEL-28, 48 h
SK-MEL-5 = test: Growth inhibition of human SK-MEL-5 cells incubated for 48 hrs by sulforhodamine B assay; assay type: functional; conditions: SK-MEL-5, 48 h
UACC-62 = test: Growth inhibition of human UACC62 cells incubated for 48 hrs by sulforhodamine B assay; assay type: functional; conditions: UACC-62, 48 h
IGROV-1 = test: Growth inhibition of human IGROV1 cells incubated for 48 hrs by sulforhodamine B assay; assay type: functional; conditions: IGROV-1, 48 h
OVCAR-3 = test: Growth inhibition of human OVCAR3 cells incubated for 48 hrs by sulforhodamine B assay; assay type: functional; conditions: OVCAR-3, 48 h
OVCAR-5 = test: Growth inhibition of human OVCAR5 cells incubated for 48 hrs by sulforhodamine B assay; assay type: functional; conditions: OVCAR-5, 48 h
786-0 = test: Growth inhibition of human 786-0 cells incubated for 48 hrs by sulforhodamine B assay; assay type: functional; conditions: 786-0, 48 h
ACHN = test: Growth inhibition of human ACHN cells incubated for 48 hrs by sulforhodamine B assay; assay type: functional
CAKI-1 = test: Growth inhibition of human Caki1 cells incubated for 48 hrs by sulforhodamine B assay; assay type: functional; conditions: CAKI-1, 48 h
SN12C = test: Growth inhibition of human SN12C cells incubated for 48 hrs by sulforhodamine B assay; assay type: functional
UO-31 = test: Growth inhibition of human UO31 cells incubated for 48 hrs by sulforhodamine B assay; assay type: functional; conditions: UO-31, 48 h
DU-145 = test: Growth inhibition of human DU145 cells incubated for 48 hrs by sulforhodamine B assay; assay type: functional; conditions: DU-145, 48 h
MDA-MB-231 = test: Growth inhibition of human MDA-MB-231 cells incubated for 48 hrs by sulforhodamine B assay; assay type: functional; conditions: MDA-MB-231, 48 h
Hs-578T = test: Growth inhibition of human Hs578T cells incubated for 48 hrs by sulforhodamine B assay; assay type: functional
BT-549 = test: Growth inhibition of human BT549 cells incubated for 48 hrs by sulforhodamine B assay; assay type: functional; conditions: BT-549, 48 h
Chorioallantoic membrane = test: Antiangiogenic activity in Leghorn chicken egg chorioallantoic membrane assessed as inhibition of human VEGF-165/bFGF-induced blood vessels formation measured after 40 hrs by microscopic method; assay type: functional, tissue-based; conditions: Gallus gallus
4T1 [3] = test: Antitumor activity against luciferase/GFP-tagged mouse 4T1 cells implanted in Balb/CJ mouse assessed as reduction in primary tumor growth at 50 mg/kg, ip administered three times in a week; assay type: functional, organism-based
Mus musculus [4] = test: Toxicity in Balb/cJ mouse implanted with luciferase/GFP-tagged mouse 4T1 cells assessed as body weight change at 50 mg/kg, ip administered three times weekly measured at day 40 post dose; assay type: organism-based; conditions: in vivo
4T1 [5] = test: Antitumor activity against luciferase/GFP-tagged mouse 4T1 cells implanted in Balb/cJ mouse assessed as reduction in lung metastasis at 50 mg/kg, ip administered three times weekly by fluorescence microscopic method; assay type: functional, organism-based
How it was run: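 Orthotopic 4T1-Luc2-GFP allograft in the mammary fat pad of female BALB/cJ mice; IP treatment in 5% Pharmasolve/5% Solutol HS in saline began one week after implantation. At study end, lungs were excised from mice euthanized under isoflurane and imaged with a GFP-filter fluorescence dissecting microscope; GFP-positive metastases per lung counted. n = 9-10.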

[6] = Solubility of the compound in water; assay type: physicochemical; conditions: buffer
Mus musculus [7] = test: Toxicity in Balb/cJ mouse assessed as body weight loss administered three times weekly measured every 2 days during compound dosing; conditions: in vivo, 48 h
How it was run: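 Female BALB/cJ mice, 8 weeks old, bearing orthotopic 4T1-Luc2-GFP allografts (7,500 cells implanted in mammary fat pad #4). Dosing began one week after implantation: intraperitoneal, three times weekly, in 5% Pharmasolve plus 5% Solutol HS in normal saline. Body weight reported as percent change at day 40 versus starting weight, with n = 9–10 and one-way ANOVA against untreated controls.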

Compound `COc1ccc(N(C)c2nc(C)nc3c(Cc4ccccc4)cn(C)c23)cc1.Cl` has a GI50 (CCRF-CEM) of 33.5 nM, an inhibition (Bos taurus [1]) of 92% and an inhibition (Bos taurus [2]) of 73%. It also gave a GI50 (K562) of 33.7 nM, a GI50 (RPMI-8226) of 36.9 nM and a GI50 (SR) of 33.8 nM. It also gave a GI50 (NCI-H226) of 304 nM, a GI50 (NCI-H23) of 45.8 nM and a GI50 (NCI-H322M) of 73.6 nM. For the same compound, the GI50 (NCI-H460) was 38.7 nM, the GI50 (NCI-H522) was 23.9 nM and the GI50 (COLO 205) was 26.3 nM. It also gave a GI50 (HCT-15) of 38.1 nM, a GI50 (SW-620) of 38.4 nM and a GI50 (SF-295) of 30.4 nM. The GI50 (SF-539) was 25.4 nM, the GI50 (SNB-75) was 27.8 nM and the GI50 (U-251) was 44.3 nM. The GI50 (LOX IMVI) was 58.8 nM, the GI50 (MDA-MB-435) was 21.4 nM and the GI50 (SK-MEL-2) was 28.6 nM. It also gave a GI50 (SK-MEL-28) of 48.7 nM, a GI50 (SK-MEL-5) of 54.2 nM and a GI50 (UACC-62) of 475 nM. It also gave a GI50 (IGROV-1) of 95.8 nM, a GI50 (OVCAR-3) of 35.2 nM and a GI50 (OVCAR-5) of 269 nM. For the same compound, the GI50 (786-0) was 93.2 nM, the GI50 (ACHN) was 172 nM and the GI50 (CAKI-1) was 56.6 nM. For the same compound, the GI50 (SN12C) was 88.7 nM, the GI50 (UO-31) was 209 nM and the GI50 (DU-145) was 44.4 nM. For the same compound, the GI50 (MDA-MB-231) was 63.7 nM, the GI50 (Hs-578T) was 62.3 nM and the GI50 (BT-549) was 48.2 nM. For the same compound, the IC50 (Chorioallantoic membrane) was 2200 nM, the Activity (4T1 [3]) was “Active” and the Activity (Mus musculus [4]) was “Non-Toxic”. For the same compound, the Activity (4T1 [5]) was “Active”, the solubility [6] was “Soluble” and the MTD (Mus musculus [7]) was 50 mg/kg.
